From ChEMBL document CHEMBL1123579, “Synthesis and evaluation of mono-, di-, and trifluoroethenyl-GABA derivatives as GABA-T inhibitors” (J Med Chem, 1987)

System: Mus musculus
Experiment: Brain GABA level was measured in mice 6 hour after intraperitoneal administration at a dose of 3.8 mM/ kg.
Assay type: functional
How it was run: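 Male Swiss Albino mice (20–25 g), housed five per cage under a 12-h light-dark cycle, were given drug ip as an aqueous solution. They were decapitated 6 h later and brains split sagittally and frozen. Half-brain was homogenized in 10 mL 0.2 N HClO4, and supernatant GABA was measured by automatic amino acid analyzer. Values are mean ± SEM of five animals (controls: 15, different days); Student's t test.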

| Compound | Activity [µM/g] |
| --- | --- |
| NC(CCC(=O)O)C(F)=C(F)F (stereo unspecified) | 2.7 |

System: Mus musculus
Experiment: In vivo brain GABA-T activity was measured in mice 6 hour after intraperitoneal administration at a dose of 1.9 mM / kg.
Assay type: functional
How it was run: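 Male Swiss Albino mice (20–25 g) received drug ip as aqueous solution and were decapitated 6 h later. Half-brain was frozen, then homogenized in 9 volumes of 10 mM KH2PO4 pH 6.8 with 0.1 mM pyridoxal phosphate, 1 mM EDTA, 0.1 mM glutathione, 0.13% Triton X-100 and 20% glycerol for GABA-T activity. Mean ± SEM, n = 5; control n = 15; Student's t test.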

| Compound | Activity [mM/h] |
| --- | --- |
| NC(C=C(F)F)CCC(=O)O (stereo unspecified) | 42.4 |
| C=C(F)C(N)CCC(=O)O (stereo unspecified) | 59.7 |
| NC(/C=C\F)CCC(=O)O (stereo unspecified) | 38.3 |
| C=CC(N)CCC(=O)O (stereo unspecified) [VIGABATRIN] | 29.3 |

System: not listed separately
Experiment: Dissociation constant pKa was reported.
Assay type: physicochemical

| pKa | Compound |
| --- | --- |
| 8.2 | C#CC(N)CCC(=O)O (stereo unspecified) |
| 8.32 | C=C(F)C(N)CCC(=O)O (stereo unspecified) |
| 9.5 | C=CC(N)CCC(=O)O (stereo unspecified) [VIGABATRIN] |

Second part, the molecule before the results:

| Compound | pKa |
| --- | --- |
| NC(C=C(F)F)CCC(=O)O (stereo unspecified) | 9.32 |
| NC(/C=C\F)CCC(=O)O (stereo unspecified) | 9.35 |
| NC(CCC(=O)O)C(F)=C(F)F (stereo unspecified) | 7.87 |

System: Mus musculus
Experiment: Brain GABA level was measured in mice 6 hour after intraperitoneal administration at a dose of 1.9 mM/ kg.
Assay type: functional
How it was run: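 Male Swiss Albino mice (20–25 g), housed five per cage with free food and water on a 12-h light cycle, received drug ip as aqueous solution and were decapitated 6 h later. Half-brain homogenized in 10 mL 0.2 N HClO4, and supernatant GABA measured on an automatic amino acid analyzer. Mean ± SEM of five animals; control n = 15 pooled across days; Student's t test.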

| Compound | Activity [µM/g] |
| --- | --- |
| NC(C=C(F)F)CCC(=O)O (stereo unspecified) | 2.8 |
| C=C(F)C(N)CCC(=O)O (stereo unspecified) | 3.6 |
| NC(/C=C\F)CCC(=O)O (stereo unspecified) | 9.8 |
| C=CC(N)CCC(=O)O (stereo unspecified) [VIGABATRIN] | 9.1 |

System: Mus musculus
Experiment: In vivo brain GABA-T activity was measured in mice 6 hour after intraperitoneal administration at a dose of 3.8 mM / kg.
Assay type: functional
How it was run: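 Male Swiss Albino mice (20–25 g) got an ip aqueous dose and were decapitated 6 h later. Brains were split sagittally and frozen. Half-brain was homogenized in 9 volumes of 10 mM KH2PO4 pH 6.8 with 0.1 mM pyridoxal phosphate, 1 mM EDTA, 0.1 mM glutathione, 0.13% Triton X-100 and 20% glycerol for GABA-T activity. Values are mean ± SEM, n = 5 (controls 15); Student's t test.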

| Compound | Activity [mM/h] |
| --- | --- |
| NC(CCC(=O)O)C(F)=C(F)F (stereo unspecified) | 69.4 |
